Measurements gathered from unrelated publications.
Each line is one published result; the experiments were not run side by side.
Target: Mitogen-activated protein kinase kinase kinase kinase 1 (MAP4K1, Homo sapiens, UniProt Q92918)

Cc1cnn2ncc(-c3ccnc(N(C)C)n3)c2c1 has a remaining binding of 99% (binding; 1 µM).
CSc1cccnc1N1CCN(Cc2nc3ccccc3[nH]2)CC1 has a remaining binding of 100% (cell-free assay, competition with immobilised ligand; 1 µM).
For COc1ccnn2ncc(-c3ccnc(N(C)C)n3)c12, the remaining binding was 100% (binding; 1 µM).
The remaining binding of COCCOc1nc(-c2ccc(Cl)nc2)nc2c1CN(C(=O)c1ncn3ccccc13)CC2 is reported as 92% (cell-free assay, competition with immobilised ligand; 0.1 µM).
For CN(C)c1ncc(F)c(-c2cnn3ncccc23)n1, the remaining binding was 100% (binding; 1 µM).
For O=C(c1ccc(Nc2nccc(-c3cc4ccccc4s3)n2)cc1)N1CCC(N2CCCC2)CC1, the remaining binding was 84% (binding, competition with immobilised ligand; 1 µM).
O=C(Nc1c[nH]nc1C(=O)NC1CCNCC1)c1cc(F)cc(F)c1 has a remaining binding of 100% (binding, competition with immobilised ligand; 1 µM).
O=C(c1ccc(Nc2ncc(Cl)c(-c3ccc(Cl)s3)n2)cc1)N1CCC(N2CCCC2)CC1 has a remaining binding of 12% (binding, competition with immobilised ligand; 1 µM).
For CNC(=O)[C@@H]1CC[C@@H](n2c(-c3ccc4cnccc4c3)nc3ccc(C(=O)NCc4cccc(C(N)=O)c4)cc32)C1, the remaining binding was 82% (binding, competition with immobilised ligand; 1 µM).
With COc1ncc2cc3ccccc3nc2c1C#N the remaining binding was 89% (cell-free assay, competition with immobilised ligand; 5 µM).
The remaining binding of CN(CCCC(F)(F)F)c1nccc(-c2cnn3ncccc23)n1 is reported as 95% (binding; 1 µM).
With Cc1c(NC(=O)c2cc(C(N)=O)nc3cc(F)ccc23)c(C(F)(F)F)nn1Cc1ccc(C#N)cc1 the remaining binding was 100% (cell-free assay, competition with immobilised ligand; 1 µM).
For N[C@H]1CCN(c2nccc(-c3cnn4ncccc34)n2)C1, the remaining binding was 100% (binding; 1 µM).
For O=C(c1ccc(Nc2ncc(Cl)c(-c3cc4ccccc4s3)n2)cc1)N1CCC(N2CCCC2)CC1, the remaining binding was 26% (binding, competition with immobilised ligand; 1 µM).
C[C@@H]1CCN(c2nccc(-c3cnn4ncccc34)n2)C1 has a remaining binding of 100% (binding; 1 µM).
CCOCCn1cc(C(=O)Nc2ccc(-n3nc(-c4cccnc4)cc3C(F)(F)F)cn2)ccc1=O gave a remaining binding of 81% (cell-free assay, competition with immobilised ligand; 1 µM).
CCN1CCN(Cc2ccc(C(=O)Nc3ccc(C)c(Oc4ccc5c(c4)CC(=O)N5)c3)cc2C(F)(F)F)CC1 has a remaining binding of 90% (binding, competition with immobilised ligand; 1 µM).
The remaining binding of COc1cnc(Nc2cccc(S(N)(=O)=O)c2)nc1N1CCN(c2ccccc2)C(=O)C1 is reported as 87% (binding, competition with immobilised ligand; 1 µM).
N#Cc1ccc(Nc2ccc3[nH]c(=O)[nH]c3c2)c(Cl)c1 gave a remaining binding of 100% (cell-free assay, competition with immobilised ligand; 1 µM).
Nc1ncc2c(n1)-c1c([nH]c3ccc(C#CC4CC4)cc13)CCCC2 gave a remaining binding of 100% (binding, competition with immobilised ligand; 1 µM).
With C[C@H](c1ccnc(Nc2nc3ccc(-c4cc(N(C)C)ncn4)cc3[nH]2)c1)N1CCN(C(=O)CC(F)(F)F)CC1 the remaining binding was 51% (cell-free assay, competition with immobilised ligand; 0.1 µM).
CC1CCCN1c1nccc(-c2cnn3ncccc23)n1 (stereo not shown) gave a remaining binding of 100% (binding; 1 µM).
